# Laboratory results from PMC2714051 (European journal of medicinal chemistry, 2008).
# Key:
# [1] = test system: MCF-7 human breast cancer cells; experiment: MCF-7 cell growth, sulforhodamine B; format: cell-based
# MDA/MB-435 (breast) = experiment: MTT cytotoxicity assay, MDA/MB-435; format: cell-based; conditions: Homo sapiens, MDA-MB-435, 72 h, read-out: Cytotoxic activity IC50
# Procedure, shortened: (§1)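 Test compounds at 0.0009–5 µg/mL were incubated with the human tumour cells for 72 h. Growth was read by the cells' reduction of yellow MTT to blue formazan.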
# HCT-8 (colon) = experiment: MTT cytotoxicity assay, HCT-8; format: cell-based; conditions: Homo sapiens, HCT-8, 72 h, read-out: Cytotoxic activity IC50
# Procedure, shortened: as §1
# SF-295 (glyoblastoma) = experiment: MTT cytotoxicity assay, SF-295; format: cell-based; conditions: Homo sapiens, SF-295, 72 h, read-out: Cytotoxic activity IC50
# Procedure, shortened: as §1
# HL-60 (leukemia) = experiment: MTT cytotoxicity assay, HL-60; format: cell-based; conditions: Homo sapiens, HL-60, 72 h, read-out: Cytotoxic activity IC50
# Procedure, shortened: as §1
# bovine brain tubulin = experiment: [3H]colchicine binding to tubulin; conditions: 1 μM drug; 1.0 μM tubulin, 5.0 μM [3H]colchicine, 10 min 37 °C
SMILES,Fold less active than CA4 as an inhibitor of MCF-7 cell growth ([1]; in comparison with CA4),IC50 (MDA/MB-435 (breast)),IC50 (HCT-8 (colon)),IC50 (SF-295 (glyoblastoma)),IC50 (HL-60 (leukemia)),Colchicine binding % inhibition ± SD (bovine brain tubulin),"IC50 ([1]; Homo sapiens, MCF7, 48 h, read-out: MCF-7 cell growth IC50 ± SD)"
"COc1ccc(Sc2cc(OC)c(OC)c(OC)c2)cc1 [compound 1, 1,2,3-trimethoxy-5-[(4-methoxyphenyl)thio]benzene]",about 10 fold,0.001 µg/mL,0.01 µg/mL,0.01 µg/mL,0.001 µg/mL,,
"COc1ccc(/C=C\c2cc(OC)c(OC)c(OC)c2)cc1O [CA4, combretastatin A-4, reference compound]",,,,,,85 ± 5%,1.4 ± 0.1 nM
"COc1ccc(S(=O)(=O)c2cc(OC)c(OC)c(OC)c2)cc1 [compound 3, 1,2,3-trimethoxy-5[(4-methoxyphenyl)sulfonyl]benzene]",,0.75 µg/mL,3.95 µg/mL,2.61 µg/mL,1.53 µg/mL,,
"COc1ccc([S+]([O-])c2cc(OC)c(OC)c(OC)c2)cc1 (stereo not drawn) [compound 2, 1,2,3-trimethoxy-5[(4-methoxyphenyl)sulfinyl]benzene]",,0.09 µg/mL,0.15 µg/mL,0.47 µg/mL,0.11 µg/mL,,
